{
  "source": "ChEMBL document CHEMBL3352730",
  "about": "“Synthesis and effects on cell viability of flavonols and 3-methyl ether derivatives on human leukemia cells” (Eur J Med Chem, 2014)",
  "key": {"HL-60 [1]": {"system": "HL-60", "assay": "Induction of apoptosis in human HL60 cells assessed as pro-caspase-3 cleavage by Western blotting method", "format": "functional, cell-based", "how_it_was_run": "(§1)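 Cells were exposed to a range of compound concentrations and harvested at 24 h. Lysates were immunoblotted for caspase proforms and cleaved forms, and for Bcl-2 family proteins.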"}, "U-937 [2]": {"system": "U-937", "assay": "Induction of cell cycle arrest in human U937 cells assessed as accumulation at G1 phase at 3 uM after 24 hrs by propidium iodide staining based flow cytometry (reference value: 49.8 +/- 1.5%)", "format": "functional"}, "MOLT-3 [3]": {"system": "MOLT-3", "assay": "Induction of apoptosis in human MOLT3 cells assessed as pro-caspase-3 cleavage by Western blotting method", "format": "functional, cell-based", "how_it_was_run": "as §1"}, "[4]": {"molecular_target": "MAP kinase p38 (Homo sapiens) (UniProt O15264+Q15759+Q16539+P53778)", "assay": "Increase in p38 MAPK phosphorylation in human HL60 cells at 10 to 30 uM after 2 to 6 hrs by Western blotting method", "format": "cell-based", "conditions": "HL-60", "how_it_was_run": "(§2)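 HL-60 cells were incubated for a time course. Extracts were immunoblotted with phospho-specific antibodies for ERK 1/2, JNK/SAPK and p38MAPK. Membranes were then stripped and reprobed for the total kinases as loading controls.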"}, "U-937 [5]": {"system": "U-937", "assay": "Induction of cell cycle arrest in human U937 cells assessed as accumulation at S phase at 1 uM after 12 hrs by propidium iodide staining based flow cytometry (reference value: 20.5 +/- 0.8%)", "format": "functional"}, "HL-60 [6]": {"system": "HL-60", "assay": "Induction of apoptosis in human HL60 cells assessed as pro-caspase-7 cleavage by Western blotting method", "format": "functional, cell-based", "how_it_was_run": "as §1"}, "HL-60 [7]": {"system": "HL-60", "assay": "Induction of apoptosis in human HL60 cells assessed as nuclear chromatin condensation at 30 uM after 24 hrs by Hoechst 33258 staining based fluorescence microscopy", "format": "functional, cell-based", "how_it_was_run": "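HL-60 cells were treated at 30 µM for 24 h, stained with Hoechst 33258, and scored for chromatin condensation by fluorescence microscopy.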"}, "MOLT-3 [8]": {"system": "MOLT-3", "assay": "Induction of apoptosis in human MOLT3 cells assessed as increase in caspase 3/7 activity using DEVD-pNA substrate at 10 uM after 24 hrs", "format": "functional, cell-based", "how_it_was_run": "(§3)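 Cells were given 10 µM for 24 h. Lysates were assayed for cleavage of DEVD-pNA (caspase-3/7), IETD-pNA (caspase-8) and LEHD-pNA (caspase-9). Results are expressed as fold over control, from three independent experiments in triplicate.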"}, "HL-60 [9]": {"system": "HL-60", "assay": "Induction of cell cycle arrest in human HL60 cells assessed as accumulation at G2/M phase at 10 uM after 24 hrs by propidium iodide staining based flow cytometry (reference value: 22.5 +/- 0.9%)", "format": "functional"}, "U-937 [10]": {"system": "U-937", "assay": "Induction of cell cycle arrest in human U937 cells assessed as accumulation at G2/M phase at 1 uM after 48 hrs by propidium iodide staining based flow cytometry (reference value: 19.1 +/- 1.1%)", "format": "functional"}, "U-937 [11]": {"system": "U-937", "assay": "Induction of apoptosis in human U937 cells assessed as increase in caspase 3/7 activity using DEVD-pNA substrate at 10 uM after 24 hrs", "format": "functional, cell-based", "how_it_was_run": "as §3"}, "U-937 [12]": {"system": "U-937", "assay": "Induction of cell cycle arrest in human U937 cells assessed as accumulation at S phase at 10 uM after 12 hrs by propidium iodide staining based flow cytometry (reference value: 20.5 +/- 0.8%)", "format": "functional"}, "[13]": {"assay": "Cytotoxicity against human HL60 cells after 72 hrs by MTT assay", "format": "functional, cell-based", "conditions": "HL-60, 72 h", "how_it_was_run": "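MTT colorimetric assay with 72 h continuous exposure. IC50 was fitted per experiment by non-linear regression. Values are means with SE from at least three independent experiments, each run in triplicate.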"}, "U-937 [14]": {"system": "U-937", "assay": "Induction of cell cycle arrest in human U937 cells assessed as accumulation at G1 phase at 10 uM after 24 hrs by propidium iodide staining based flow cytometry (reference value: 49.8 +/- 1.5%)", "format": "functional"}, "MOLT-3 [15]": {"system": "MOLT-3", "assay": "Effect on Bcl-2 expression in human MOLT3 cells by Western blotting method", "format": "functional, cell-based", "how_it_was_run": "as §1"}, "HL-60 [16]": {"system": "HL-60", "assay": "Induction of cell cycle arrest in human HL60 cells assessed as accumulation at G1 phase at 10 uM after 12 hrs by propidium iodide staining based flow cytometry (reference value: 57.2 +/- 0.9%)", "format": "functional"}, "U-937 [17]": {"system": "U-937", "assay": "Induction of cell cycle arrest in human U937 cells assessed as accumulation at G2/M phase at 1 uM after 12 hrs by propidium iodide staining based flow cytometry (reference value: 24.2 +/- 1.2%)", "format": "functional"}, "HL-60 [18]": {"system": "HL-60", "assay": "Induction of cell cycle arrest in human HL60 cells assessed as accumulation at subG1 phase at 10 uM after 12 hrs by propidium iodide staining based flow cytometry (reference value: 6.1 +/- 0.5%)", "format": "functional"}, "U-937 [19]": {"system": "U-937", "assay": "Induction of cell cycle arrest in human U937 cells assessed as accumulation at subG1 phase at 1 uM after 48 hrs by propidium iodide staining based flow cytometry (reference value: 6.7 +/- 0.3%)", "format": "functional"}, "HL-60 [20]": {"system": "HL-60", "assay": "Induction of cell cycle arrest in human HL60 cells assessed as accumulation at S phase at 10 uM after 48 hrs by propidium iodide staining based flow cytometry (reference value: 15.3 +/- 0.1%)", "format": "functional"}, "HL-60 [21]": {"system": "HL-60", "assay": "Induction of cell cycle arrest in human HL60 cells assessed as accumulation at subG1 phase at 1 uM after 48 hrs by propidium iodide staining based flow cytometry (reference value: 3.7 +/- 0.1%)", "format": "functional"}, "U-937 [22]": {"system": "U-937", "assay": "Induction of apoptosis in human U937 cells assessed as pro-caspase-8 cleavage by Western blotting method", "format": "functional, cell-based", "how_it_was_run": "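U937 cells exposed to increasing concentrations of the flavonol and harvested at 24 h. Lysates were immunoblotted with antibodies that detect both the pro-caspases and their cleaved forms.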"}, "HL-60 [23]": {"system": "HL-60", "assay": "Induction of apoptosis in human HL60 cells in presence of p38MAPK inhibitor SB203580 after 24 hrs by propidium iodide staining based flow cytometry", "format": "functional, cell-based"}, "U-937 [24]": {"system": "U-937", "assay": "Induction of apoptosis in human U937 cells assessed as pro-caspase-9 processing at 3 and 10 uM after 6 to 24 hrs by immunoblotting method", "format": "functional, cell-based", "how_it_was_run": "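Kinetic and dose-response experiment: cells were treated with the indicated concentrations and harvested at the indicated times. Pro-caspase-8 and -9 cleavage was detected by immunoblotting with antibodies that bind both the proenzyme and the cleaved fragments.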"}, "HL-60 [25]": {"system": "HL-60", "assay": "Induction of cell cycle arrest in human HL60 cells assessed as accumulation at subG1 phase at 3 uM after 12 hrs by propidium iodide staining based flow cytometry (reference value: 6.1 +/- 0.5%)", "format": "functional"}, "MOLT-3 [26]": {"system": "MOLT-3", "assay": "Effect on Bax expression in human MOLT3 cells by Western blotting method", "format": "functional, cell-based", "how_it_was_run": "as §1"}, "U-937 [27]": {"system": "U-937", "assay": "Induction of cell cycle arrest in human U937 cells assessed as accumulation at G1 phase at 10 uM after 48 hrs by propidium iodide staining based flow cytometry (reference value: 51.9 +/- 0.9%)", "format": "functional"}, "U-937 [28]": {"system": "U-937", "assay": "Induction of apoptosis in human U937 cells assessed as pro-caspase-6 cleavage by Western blotting method", "format": "functional, cell-based", "how_it_was_run": "as §1"}, "HL-60 [29]": {"system": "HL-60", "assay": "Induction of cell cycle arrest in human HL60 cells assessed as accumulation at G1 phase at 1 uM after 48 hrs by propidium iodide staining based flow cytometry (reference value: 60.4 +/- 0.4%)", "format": "functional"}, "U-937 [30]": {"system": "U-937", "assay": "Induction of Bid processing in human U937 cells by Western blotting method"}, "[31]": {"molecular_target": "Mitogen-activated protein kinase; ERK1/ERK2 (Homo sapiens) (UniProt P27361+P28482)", "sequence (P27361 whole entry, looked up)": "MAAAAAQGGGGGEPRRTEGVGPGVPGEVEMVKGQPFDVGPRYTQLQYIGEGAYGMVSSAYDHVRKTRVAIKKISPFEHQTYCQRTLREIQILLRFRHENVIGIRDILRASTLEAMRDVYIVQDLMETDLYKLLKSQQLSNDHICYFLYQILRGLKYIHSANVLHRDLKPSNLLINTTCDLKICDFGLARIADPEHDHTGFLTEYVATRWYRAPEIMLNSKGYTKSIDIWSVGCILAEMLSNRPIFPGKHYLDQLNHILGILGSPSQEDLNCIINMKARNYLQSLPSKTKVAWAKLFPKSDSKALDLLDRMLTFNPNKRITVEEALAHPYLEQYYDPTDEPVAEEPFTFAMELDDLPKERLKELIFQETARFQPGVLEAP", "sequence (P28482 whole entry, looked up)": "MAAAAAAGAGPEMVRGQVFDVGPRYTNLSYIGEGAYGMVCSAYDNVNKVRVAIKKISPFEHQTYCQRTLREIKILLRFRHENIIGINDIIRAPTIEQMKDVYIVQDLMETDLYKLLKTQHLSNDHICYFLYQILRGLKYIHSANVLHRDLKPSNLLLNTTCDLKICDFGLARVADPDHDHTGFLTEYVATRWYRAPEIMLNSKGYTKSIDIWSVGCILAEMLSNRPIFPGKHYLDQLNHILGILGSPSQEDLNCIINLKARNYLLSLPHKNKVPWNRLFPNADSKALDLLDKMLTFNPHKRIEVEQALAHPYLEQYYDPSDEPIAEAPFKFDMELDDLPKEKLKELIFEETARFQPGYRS", "assay": "Increase in ERK1/2 phosphorylation in human HL60 cells at 10 to 30 uM after 2 to 6 hrs by Western blotting method", "format": "cell-based", "conditions": "HL-60", "how_it_was_run": "as §2"}, "HL-60 [32]": {"system": "HL-60", "assay": "Induction of apoptosis in human HL60 cells assessed as pro-caspase-6 cleavage by Western blotting method", "format": "functional, cell-based", "how_it_was_run": "as §1"}},
  "note": "The source made the active and inactive calls. No cut-off for these calls is given here.",
  "data": [
    {"compound": "O=c1c(O)c(-c2ccc(Br)cc2)oc2ccccc12", "values": [
      {"measurement": "Activity", "setting": "HL-60 [1]", "value": "Active"},
      {"measurement": "Activity", "setting": "U-937 [2]", "value": 42.3, "unit": "%"},
      {"measurement": "Activity", "setting": "MOLT-3 [3]", "value": "Active"},
      {"measurement": "Activity", "setting": "[4]", "value": "Active"},
      {"measurement": "Activity", "setting": "U-937 [5]", "value": 21.5, "unit": "%"},
      {"measurement": "Activity", "setting": "HL-60 [6]", "value": "Active"},
      {"measurement": "Activity", "setting": "HL-60 [7]", "value": "Active"},
      {"measurement": "Activity", "setting": "MOLT-3 [8]", "value": "Active"},
      {"measurement": "Activity", "setting": "HL-60 [9]", "value": 12.6, "unit": "%"},
      {"measurement": "Activity", "setting": "U-937 [10]", "value": 19.9, "unit": "%"},
      {"measurement": "Activity", "setting": "U-937 [11]", "value": "Active"},
      {"measurement": "Activity", "setting": "U-937 [12]", "value": 24.9, "unit": "%"},
      {"measurement": "IC50", "setting": "[13]", "value": 3.3, "unit": "µM"},
      {"measurement": "Activity", "setting": "U-937 [14]", "value": 40.2, "unit": "%"},
      {"measurement": "Activity", "setting": "MOLT-3 [15]", "value": "inactive"},
      {"measurement": "Activity", "setting": "HL-60 [16]", "value": 58.2, "unit": "%"},
      {"measurement": "Activity", "setting": "U-937 [17]", "value": 25.1, "unit": "%"},
      {"measurement": "Activity", "setting": "HL-60 [18]", "value": 8.9, "unit": "%"},
      {"measurement": "Activity", "setting": "U-937 [19]", "value": 7, "unit": "%"},
      {"measurement": "Activity", "setting": "HL-60 [20]", "value": 7.3, "unit": "%"},
      {"measurement": "Activity", "setting": "HL-60 [21]", "value": 3.4, "unit": "%"},
      {"measurement": "Activity", "setting": "U-937 [22]", "value": "Active"},
      {"measurement": "Activity", "setting": "HL-60 [23]", "value": "Active"},
      {"measurement": "Activity", "setting": "U-937 [24]", "value": "Active"},
      {"measurement": "Activity", "setting": "HL-60 [25]", "value": 6.3, "unit": "%"},
      {"measurement": "Activity", "setting": "MOLT-3 [26]", "value": "inactive"},
      {"measurement": "Activity", "setting": "U-937 [27]", "value": 41.4, "unit": "%"},
      {"measurement": "Activity", "setting": "U-937 [28]", "value": "Active"},
      {"measurement": "Activity", "setting": "HL-60 [29]", "value": 57.6, "unit": "%"},
      {"measurement": "Activity", "setting": "U-937 [30]", "value": "Active"},
      {"measurement": "Activity", "setting": "[31]", "value": "Active"},
      {"measurement": "Activity", "setting": "HL-60 [32]", "value": "Active"}
    ]}
  ]
}
